Blank lines part the entries; values can stand above or below the compound they belong to. The source made the active and inactive calls.
Experiments:
[1] = target: Adrenergic receptor alpha-1 (Rattus norvegicus) (UniProt P15823+P23944+P43140); assay: Binding affinity towards alpha-1 adrenergic receptor at 1.0 uM concentration; format: protein assay
How it was run: (§1)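 Rat brain crude synaptic membranes in 20 mM NaHEPES pH 7.5. Ligands: α1 cortex […] 0.4 nM, nonspecific with (-)-NE 100 μM, 30 min at 25 °C. […] D2 striatum [3H]spiperone 0.05 nM with (+)-butaclamol 1 μM, 45 min at 37 °C. S1 cortex [3H]5-HT 1 nM plus glutathione and MgCl2, with 5-HT 10 μM, 20 min at 37 °C. […] Samples filtered on GF/B and counted.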

[2] = target: Sodium-dependent dopamine transporter (Rattus norvegicus, UniProt P23977); assay: Inhibition of the uptake of tritiated dopamine (DA) in rat synaptosomes; format: subcellular, Brain
Sequence of Sodium-dependent dopamine transporter (P23977 whole entry): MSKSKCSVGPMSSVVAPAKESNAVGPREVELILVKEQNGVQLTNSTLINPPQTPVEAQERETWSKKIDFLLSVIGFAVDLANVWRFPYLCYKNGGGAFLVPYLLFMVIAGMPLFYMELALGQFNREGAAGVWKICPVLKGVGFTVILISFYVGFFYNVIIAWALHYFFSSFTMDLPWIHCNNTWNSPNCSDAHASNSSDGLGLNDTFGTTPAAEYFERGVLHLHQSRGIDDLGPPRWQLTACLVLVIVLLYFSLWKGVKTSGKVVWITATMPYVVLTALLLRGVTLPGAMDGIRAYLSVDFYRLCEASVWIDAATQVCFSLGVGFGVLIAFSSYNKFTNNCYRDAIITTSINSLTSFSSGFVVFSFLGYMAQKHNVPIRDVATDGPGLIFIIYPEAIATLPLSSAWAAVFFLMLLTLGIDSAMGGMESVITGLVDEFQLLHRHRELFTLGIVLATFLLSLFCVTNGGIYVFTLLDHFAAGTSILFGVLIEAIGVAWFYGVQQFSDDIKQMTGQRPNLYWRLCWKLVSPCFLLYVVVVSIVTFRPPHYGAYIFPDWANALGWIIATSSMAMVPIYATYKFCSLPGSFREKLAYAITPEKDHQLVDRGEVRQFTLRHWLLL

[3] = target: Norepinephrine transporter (Rattus norvegicus, UniProt Q9WTR4); assay: Inhibition of uptake of tritiated norepinephrine (NE) in rat synaptosomes; format: subcellular, Brain
Sequence of Norepinephrine transporter (Q9WTR4 whole entry): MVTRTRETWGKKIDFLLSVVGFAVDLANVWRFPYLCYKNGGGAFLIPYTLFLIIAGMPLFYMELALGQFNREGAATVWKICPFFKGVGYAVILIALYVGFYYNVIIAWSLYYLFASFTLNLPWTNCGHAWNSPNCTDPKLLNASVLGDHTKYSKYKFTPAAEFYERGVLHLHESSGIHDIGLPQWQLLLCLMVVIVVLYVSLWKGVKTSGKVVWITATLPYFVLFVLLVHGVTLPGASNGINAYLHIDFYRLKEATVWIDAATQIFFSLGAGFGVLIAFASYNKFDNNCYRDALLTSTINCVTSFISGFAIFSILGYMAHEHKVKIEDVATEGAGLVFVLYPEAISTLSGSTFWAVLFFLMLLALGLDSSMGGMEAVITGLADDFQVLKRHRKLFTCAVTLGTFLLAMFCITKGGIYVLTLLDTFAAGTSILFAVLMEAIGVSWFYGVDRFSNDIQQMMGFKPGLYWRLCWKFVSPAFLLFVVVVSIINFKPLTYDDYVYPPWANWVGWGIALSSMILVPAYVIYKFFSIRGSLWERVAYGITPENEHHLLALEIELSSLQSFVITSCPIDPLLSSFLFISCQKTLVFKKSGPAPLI

Mus musculus [4] = species on record: Mus musculus; assay: Gross behavioral effects ascertained in mice; S indicates significant stimulant properties.; format: functional, organism-based
How it was run: (§2)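 Male Swiss Webster mice, 18–24 g, three per dose, given ip doses of 1, 3, 10, 30, 100 and 300 mg/kg. Observed for gross behavior and held for 4 days. Scored as weak (W), stimulant (S), depressant (D) or convulsant (C).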

[5] = target: D(2) dopamine receptor (Rattus norvegicus) (UniProt P61169); assay: Binding affinity towards dopamine receptor D2 at 1.0 uM concentration; how it was run: as §1
Sequence of D(2) dopamine receptor (Rattus norvegicus) (P61169 whole entry): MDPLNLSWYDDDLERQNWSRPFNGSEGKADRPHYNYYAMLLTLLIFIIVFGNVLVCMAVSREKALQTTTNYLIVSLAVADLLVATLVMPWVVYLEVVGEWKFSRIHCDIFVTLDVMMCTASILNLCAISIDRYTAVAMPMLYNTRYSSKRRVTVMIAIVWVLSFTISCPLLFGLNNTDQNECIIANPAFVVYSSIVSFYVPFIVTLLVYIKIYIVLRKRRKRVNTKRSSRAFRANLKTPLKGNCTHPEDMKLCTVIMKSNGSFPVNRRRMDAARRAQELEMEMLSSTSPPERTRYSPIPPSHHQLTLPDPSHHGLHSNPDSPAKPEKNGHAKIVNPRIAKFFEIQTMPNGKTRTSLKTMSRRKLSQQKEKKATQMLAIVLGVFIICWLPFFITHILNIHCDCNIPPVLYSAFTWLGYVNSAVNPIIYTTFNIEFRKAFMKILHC

[6] = target: Serotonin 2 (5-HT2) receptor (Rattus norvegicus) (UniProt P30994+P08909+P14842); assay: Binding affinity towards 5-hydroxytryptamine 2 receptor at 1.0 uM concentration; format: protein assay; how it was run: as §1
Sequence of Serotonin 2 (5-HT2) receptor (Rattus norvegicus) (P08909 whole entry, looked up): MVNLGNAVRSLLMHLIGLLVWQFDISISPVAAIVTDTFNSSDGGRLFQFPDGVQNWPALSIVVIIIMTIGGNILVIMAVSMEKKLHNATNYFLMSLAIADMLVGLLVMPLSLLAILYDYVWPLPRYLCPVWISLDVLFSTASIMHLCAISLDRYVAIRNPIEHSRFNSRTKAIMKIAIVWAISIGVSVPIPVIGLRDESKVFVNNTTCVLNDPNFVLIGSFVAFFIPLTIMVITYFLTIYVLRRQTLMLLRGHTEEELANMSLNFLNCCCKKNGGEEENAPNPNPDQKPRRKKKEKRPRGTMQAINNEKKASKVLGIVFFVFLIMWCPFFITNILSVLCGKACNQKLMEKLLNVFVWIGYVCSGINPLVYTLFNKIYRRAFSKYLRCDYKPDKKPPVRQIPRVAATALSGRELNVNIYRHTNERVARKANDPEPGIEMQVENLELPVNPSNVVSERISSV
Sequence of Serotonin 2 (5-HT2) receptor (Rattus norvegicus) (P14842 whole entry, looked up): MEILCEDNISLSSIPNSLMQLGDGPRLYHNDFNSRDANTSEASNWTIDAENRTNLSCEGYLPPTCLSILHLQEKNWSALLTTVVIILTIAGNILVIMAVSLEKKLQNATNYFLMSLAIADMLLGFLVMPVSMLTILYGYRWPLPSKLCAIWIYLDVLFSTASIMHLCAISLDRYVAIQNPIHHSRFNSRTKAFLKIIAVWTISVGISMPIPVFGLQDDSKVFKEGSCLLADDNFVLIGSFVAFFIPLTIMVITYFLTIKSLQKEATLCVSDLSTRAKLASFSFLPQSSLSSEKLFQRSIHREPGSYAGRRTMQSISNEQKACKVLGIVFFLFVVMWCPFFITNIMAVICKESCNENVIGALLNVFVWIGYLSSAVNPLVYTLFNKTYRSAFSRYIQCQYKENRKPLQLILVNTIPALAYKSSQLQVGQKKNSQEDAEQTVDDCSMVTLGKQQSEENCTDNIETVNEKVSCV
Sequence of Serotonin 2 (5-HT2) receptor (Rattus norvegicus) (P30994 whole entry, looked up): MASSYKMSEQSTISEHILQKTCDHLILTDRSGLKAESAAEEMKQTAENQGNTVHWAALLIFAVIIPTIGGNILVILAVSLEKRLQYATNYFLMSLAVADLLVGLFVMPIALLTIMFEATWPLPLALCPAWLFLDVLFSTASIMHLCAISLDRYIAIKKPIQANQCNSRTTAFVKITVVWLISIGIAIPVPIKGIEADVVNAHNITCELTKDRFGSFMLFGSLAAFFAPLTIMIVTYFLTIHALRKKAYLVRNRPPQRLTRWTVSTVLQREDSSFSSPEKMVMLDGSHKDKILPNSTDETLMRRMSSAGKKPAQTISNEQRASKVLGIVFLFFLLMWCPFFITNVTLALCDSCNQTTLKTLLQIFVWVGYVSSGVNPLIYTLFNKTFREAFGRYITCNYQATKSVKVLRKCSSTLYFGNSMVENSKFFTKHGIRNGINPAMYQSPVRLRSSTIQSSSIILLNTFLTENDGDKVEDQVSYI

Mus musculus [7] = species on record: Mus musculus; assay: Antagonism of tetrabenazine (TBZ)-induced depression measured in mice by motor activity; format: functional
How it was run: (§3)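 Nonfasted male Swiss Webster mice, 18–24 g, ten per dose level and in saline controls. Test compound given ip 30 min before tetrabenazine 32 mg/kg ip; dose expressed as free base. Motor activity and ptosis scored. Control response ≤90% corrected by Abbott's formula.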

Mus musculus [8] = species on record: Mus musculus; assay: Antagonism of tetrabenazine (TBZ)-induced depression in mice measured for ptosis; format: functional; how it was run: as §3
[9] = target: Muscarinic acetylcholine receptor (Rattus norvegicus) (UniProt P08482+P08483+P08485+P08911+P10980); assay: Binding affinity towards Muscarinic acetylcholine receptor at 1.0 uM concentration; format: protein assay
[10] = target: Serotonin 1 (5-HT1) receptor (Rattus norvegicus, UniProt P28564+P30940+P19327+P28565); assay: Binding affinity towards serotonin S1 receptor; format: protein assay; how it was run: as §1
[11] = target: T1, Adrenergic receptor alpha-2 (Rattus norvegicus, UniProt P22086+P19328+P22909); assay: Binding affinity towards alpha-2 adrenergic receptor; format: protein assay
T1 sequence (P22086 whole entry): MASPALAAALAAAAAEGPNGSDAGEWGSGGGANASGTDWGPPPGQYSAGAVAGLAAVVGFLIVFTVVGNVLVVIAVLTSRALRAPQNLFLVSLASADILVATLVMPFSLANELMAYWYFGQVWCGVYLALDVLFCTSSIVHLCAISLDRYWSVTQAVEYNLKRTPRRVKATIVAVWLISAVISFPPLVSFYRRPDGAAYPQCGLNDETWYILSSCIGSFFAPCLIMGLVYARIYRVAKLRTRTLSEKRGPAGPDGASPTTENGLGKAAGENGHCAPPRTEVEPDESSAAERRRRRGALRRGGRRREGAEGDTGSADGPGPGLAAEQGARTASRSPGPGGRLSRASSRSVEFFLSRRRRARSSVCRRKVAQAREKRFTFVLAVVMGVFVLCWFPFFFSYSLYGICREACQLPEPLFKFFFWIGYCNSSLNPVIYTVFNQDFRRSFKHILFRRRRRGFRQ
T1 sequence (P19328 whole entry): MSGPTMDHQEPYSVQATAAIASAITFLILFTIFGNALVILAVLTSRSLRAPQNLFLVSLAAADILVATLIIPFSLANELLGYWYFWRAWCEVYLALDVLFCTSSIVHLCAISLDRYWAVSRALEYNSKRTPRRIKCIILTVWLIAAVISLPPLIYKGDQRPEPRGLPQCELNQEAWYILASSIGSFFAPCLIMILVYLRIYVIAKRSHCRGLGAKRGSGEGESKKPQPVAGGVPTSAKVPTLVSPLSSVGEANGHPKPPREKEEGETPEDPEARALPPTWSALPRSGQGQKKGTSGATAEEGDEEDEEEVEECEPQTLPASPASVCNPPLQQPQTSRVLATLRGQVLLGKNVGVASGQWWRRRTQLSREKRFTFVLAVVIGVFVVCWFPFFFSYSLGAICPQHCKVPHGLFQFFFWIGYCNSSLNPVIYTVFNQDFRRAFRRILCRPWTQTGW
T1 sequence (P22909 whole entry): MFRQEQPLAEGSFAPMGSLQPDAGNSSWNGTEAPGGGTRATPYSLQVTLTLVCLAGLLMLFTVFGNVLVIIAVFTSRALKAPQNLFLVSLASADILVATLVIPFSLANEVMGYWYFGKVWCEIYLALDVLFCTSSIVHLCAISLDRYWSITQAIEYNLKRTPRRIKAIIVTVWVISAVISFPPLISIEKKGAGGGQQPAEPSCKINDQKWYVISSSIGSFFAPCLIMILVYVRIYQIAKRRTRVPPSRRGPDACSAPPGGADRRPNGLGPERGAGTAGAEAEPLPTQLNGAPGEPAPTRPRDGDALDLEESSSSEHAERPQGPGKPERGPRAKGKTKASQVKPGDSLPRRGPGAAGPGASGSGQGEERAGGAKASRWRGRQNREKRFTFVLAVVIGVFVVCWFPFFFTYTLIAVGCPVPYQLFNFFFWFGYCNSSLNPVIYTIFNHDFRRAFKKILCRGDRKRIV

[12] = target: Norepinephrine transporter (Rattus norvegicus) (UniProt Q9WTR4); assay: Ability to inhibit the uptake of [3H]norepinephrine (NE) 0.1 uM concentration at rat brain synaptosomes; format: functional, subcellular
Sequence of Norepinephrine transporter (Rattus norvegicus) (Q9WTR4 as listed by the source): as the sequence (Q9WTR4 whole entry) above
How it was run: (§4)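 Male Wistar rat brain synaptosomes (P2 fraction): hypothalamus for NE, striatum for DA, cerebral cortex for 5-HT. Buffer is Tris- or HEPES-buffered salt medium with glucose, ascorbate and nialamide, pH 7.4 at 37 °C. Preincubated 10 min at 37 °C with compound. Uptake started with [3H]NE 100–300 nM, [3H]DA 50–300 nM or [3H]5-HT 100–200 nM, incubated 3 min (DA) or 6–10 min (NE, 5-HT). Blanks held on ice. Filtered, counted by scintillation.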

Mus musculus [13] = assay: (§5) Ability to antagonise intraperitoneal dose; inactive (<10% antagonism) at 30 mgjkg is represented as I-30.; format: functional, organism-based
How it was run: (§6)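 Swiss Webster male albino mice, nonfasted, 18–24 g, 10 per dose and in saline control. Compound given ip 30 min before TBZ 32 mg/kg ip. Motor activity and ptosis scored. Response corrected by Abbott's formula when control response was 90% or less. Doses expressed as free base.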

Mus musculus [14] = assay: as §5; format: functional, organism-based; how it was run: as §6; remark: listed apart in the source
Rattus norvegicus [15] = species on record: Rattus norvegicus; assay: Ability to inhibit the uptake of tritiated dopamine (DA) 1 uM concentration; format: functional
How it was run: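 Rat brain synaptosomal [3H]dopamine uptake: striatal P2 fraction, test compound at 1.00 μM. Preincubated at 37 °C, then 50–300 nM [3H]DA for 3 min. Blanks on ice. Filtration and scintillation counting; percent inhibition of control uptake.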

Mus musculus [16] = species on record: Mus musculus; assay: Gross behavioral effects ascertained in mice; W indicates weak stimulant or depressant activity of little significance.; format: functional, organism-based; how it was run: as §2
[17] = target: Sodium-dependent serotonin transporter (Rattus norvegicus) (UniProt P31652); assay: Ability to inhibit the uptake of [3H]- serotonin(5-HT) 0.1 uM concentration at rat brain synaptosomes; format: functional, subcellular; how it was run: as §4
Sequence of Sodium-dependent serotonin transporter (Rattus norvegicus) (P31652 whole entry): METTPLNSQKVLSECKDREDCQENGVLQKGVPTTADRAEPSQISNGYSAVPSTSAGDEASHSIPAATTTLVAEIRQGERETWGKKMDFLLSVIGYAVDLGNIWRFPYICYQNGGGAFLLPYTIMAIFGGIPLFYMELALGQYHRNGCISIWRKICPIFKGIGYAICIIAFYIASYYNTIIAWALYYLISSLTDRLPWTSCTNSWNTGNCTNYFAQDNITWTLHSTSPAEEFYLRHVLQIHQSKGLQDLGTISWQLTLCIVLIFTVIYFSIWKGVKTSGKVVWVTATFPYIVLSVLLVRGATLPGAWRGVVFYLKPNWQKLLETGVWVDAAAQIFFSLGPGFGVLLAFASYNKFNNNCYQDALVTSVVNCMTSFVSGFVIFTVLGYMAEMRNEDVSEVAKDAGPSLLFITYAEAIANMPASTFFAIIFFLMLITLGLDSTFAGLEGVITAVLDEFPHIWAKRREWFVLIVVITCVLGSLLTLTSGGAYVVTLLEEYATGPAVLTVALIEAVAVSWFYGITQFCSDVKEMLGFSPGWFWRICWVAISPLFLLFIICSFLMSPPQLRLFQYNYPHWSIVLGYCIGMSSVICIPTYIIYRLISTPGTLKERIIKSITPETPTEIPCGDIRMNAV

[18] = target: T2, Adrenergic receptor alpha-1 (Rattus norvegicus, UniProt P15823+P23944+P43140); assay: Binding affinity towards alpha-1 adrenergic receptor; format: protein assay
T2 sequence (P15823 whole entry): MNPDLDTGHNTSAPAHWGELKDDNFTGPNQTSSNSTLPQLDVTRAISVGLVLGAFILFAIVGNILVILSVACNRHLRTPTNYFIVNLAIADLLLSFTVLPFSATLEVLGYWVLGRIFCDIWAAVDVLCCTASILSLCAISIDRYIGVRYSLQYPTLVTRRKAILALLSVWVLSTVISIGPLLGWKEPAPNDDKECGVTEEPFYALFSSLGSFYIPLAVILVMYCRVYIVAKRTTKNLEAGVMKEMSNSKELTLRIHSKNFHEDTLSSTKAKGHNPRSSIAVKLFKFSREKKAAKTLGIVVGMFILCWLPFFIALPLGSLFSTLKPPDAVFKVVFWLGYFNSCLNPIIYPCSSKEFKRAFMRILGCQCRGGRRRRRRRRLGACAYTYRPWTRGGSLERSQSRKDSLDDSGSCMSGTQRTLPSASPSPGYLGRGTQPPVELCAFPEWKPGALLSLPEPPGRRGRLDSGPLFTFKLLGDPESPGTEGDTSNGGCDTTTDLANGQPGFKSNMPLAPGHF
T2 sequence (P23944 whole entry): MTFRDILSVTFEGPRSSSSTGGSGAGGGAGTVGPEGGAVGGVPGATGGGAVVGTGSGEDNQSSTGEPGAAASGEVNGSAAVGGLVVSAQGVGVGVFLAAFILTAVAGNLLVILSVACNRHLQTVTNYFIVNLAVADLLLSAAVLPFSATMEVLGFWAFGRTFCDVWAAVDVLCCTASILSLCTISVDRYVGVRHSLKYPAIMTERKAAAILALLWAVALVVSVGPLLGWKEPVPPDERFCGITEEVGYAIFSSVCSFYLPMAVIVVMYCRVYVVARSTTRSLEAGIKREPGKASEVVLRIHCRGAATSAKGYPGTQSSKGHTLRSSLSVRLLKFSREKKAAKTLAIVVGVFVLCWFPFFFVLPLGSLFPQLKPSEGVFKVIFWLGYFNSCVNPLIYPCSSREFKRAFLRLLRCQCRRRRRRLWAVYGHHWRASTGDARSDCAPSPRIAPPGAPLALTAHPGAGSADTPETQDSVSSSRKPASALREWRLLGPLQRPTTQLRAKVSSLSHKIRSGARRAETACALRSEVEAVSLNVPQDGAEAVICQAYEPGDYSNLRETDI
T2 sequence (P43140 whole entry): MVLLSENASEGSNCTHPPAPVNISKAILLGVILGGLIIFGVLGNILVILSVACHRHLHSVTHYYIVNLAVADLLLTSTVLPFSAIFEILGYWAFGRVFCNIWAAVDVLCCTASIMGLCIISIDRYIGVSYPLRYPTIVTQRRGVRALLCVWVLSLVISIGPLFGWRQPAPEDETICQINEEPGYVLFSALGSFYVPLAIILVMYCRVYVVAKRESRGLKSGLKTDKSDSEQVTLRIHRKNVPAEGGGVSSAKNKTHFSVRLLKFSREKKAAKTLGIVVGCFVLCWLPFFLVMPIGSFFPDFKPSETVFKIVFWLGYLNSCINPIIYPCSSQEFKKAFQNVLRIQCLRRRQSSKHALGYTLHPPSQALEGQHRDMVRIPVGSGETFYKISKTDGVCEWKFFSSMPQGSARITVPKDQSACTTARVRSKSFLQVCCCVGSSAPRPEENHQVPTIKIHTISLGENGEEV

D(2) dopamine receptor = D(2) dopamine receptor (Rattus norvegicus, UniProt P61169); assay: Binding affinity towards Dopamine receptor D2
Sequence of D(2) dopamine receptor (P61169 whole entry): as the sequence (P61169 whole entry) above

Rattus norvegicus [19] = species on record: Rattus norvegicus; assay: Inhibition of GABA uptake at 1 uM concentration.; format: functional
[20] = target: Adrenergic receptor alpha-2 (Rattus norvegicus) (UniProt P22086+P19328+P22909); assay: Binding affinity towards alpha-2 adrenergic receptor at 1.0 uM concentration; format: protein assay

- Ki [18]: 172 nM
- Ki [10]: > 10000 nM
- Ki (D(2) dopamine receptor): 875 nM
- Ki [11]: 750 nM
SMILES: c1ccc([C@@H]2CN3CCC[C@@H]3c3ccccc32)cc1 (stereo in doubt; 7b)
- ED50 (Mus musculus [7]): 0.34 mg/kg
- ED50 (Mus musculus [8]): 0.07 mg/kg

- Ki [10]: 5000 nM
- Ki (D(2) dopamine receptor): 56 nM
- Ki [11]: 51 nM
SMILES: CN(C)CCCN1c2ccccc2CCc2ccc(Cl)cc21 [CLOMIPRAMINE]

Continued, compound first:

SMILES: Clc1ccc([C@@H]2CN3CCC[C@@H]3c3ccccc32)cc1Cl
- inhibition [1]: 33%
- Ki [2]: 0.99 nM
- Ki [3]: 0.68 nM
- behavior (Mus musculus [4]): Stimulant
- inhibition [5]: 37%
- inhibition [6]: 24%
- ED50 (Mus musculus [7]; Mus musculus, read-out: ED50): 0.39 mg/kg
- ED50 (Mus musculus [8]; Mus musculus, read-out: ED50): 0.14 mg/kg
- inhibition [9]: 9%
- Ki [10]: 465 nM
- Ki [11]: 990 nM

SMILES: C[C@@]12CCCN1CCc1ccccc12
- inhibition [12]: 6%
- ED50 (Mus musculus [13]): inactive
- ED50 (Mus musculus [14]): inactive
- Inhibition (Rattus norvegicus [15]): 15%
- behavior (Mus musculus [16]): Weak
- inhibition [17]: 2%

SMILES: Clc1ccccc1[C@@H]1CN2CCC[C@@H]2c2ccccc21 (stereo in doubt; 24b)
- inhibition (Rattus norvegicus [19]): 16%
- inhibition [9]: 6%
- inhibition [20]: 12%
- behavior (Mus musculus [16]): Partial stimulant
